Experimental data: ChEMBL document CHEMBL3085624, “Design, synthesis, and biological evaluation of novel investigational nonapeptide KISS1R agonists with testosterone-suppressive activity” (J Med Chem, 2013)
The source made the active and inactive calls. No cut-off for these calls is given here. Non-standard residues stand in square brackets, D forms with d. Residues, ends and D or L forms follow the SMILES beside them. Arg(Me) = CNC(=N)NCCC[C@H](N)C(=O)O; d4Pal = N[C@H](Cc1ccncc1)C(=O)O; azaGly = NNC(=O)O

Assays:
[1] = Metabolic stability in mouse serum assessed as compound remaining at 0.1 mM after 1 hr by HPLC analysis; type: ADME; details: read-out: Stability
Method in brief: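 Pooled mouse serum (45 µL) spiked with 5 µL of 1 mM aqueous peptide, giving 0.1 mM initial, and incubated at 37 °C. Aliquots taken at time 0 and after 1 h, quenched by boiling 3 min. Peptide quantified by HPLC peak area. Percent remaining relative to time 0; three independent experiments.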

KiSS-1 receptor [2] = biological target: T1, KiSS-1 receptor (Homo sapiens, UniProt Q969F8); assay: Binding affinity to human KISS1R expressed in CHO cell membranes
KiSS-1 receptor [3] = biological target: KiSS-1 receptor (Rattus norvegicus, UniProt Q924U1); assay: Binding affinity to rat KISS1R
Rattus norvegicus [4] = assay: Suppression of testosterone in plasma of rat at 1 nmol/h, sc measured after 13 days by radioimmunoassay; type: functional, organism-based
Method in brief: (§1)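 Male rats given peptide continuously at 1 nmol/h. Plasma testosterone measured after 6 and 13 days; detection limit 0.04 ng/mL.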

KiSS-1 receptor [5] = biological target: T1, KiSS-1 receptor; assay: Agonist activity at recombinant human KISS1R expressed in CHO cells assessed as intracellular calcium mobilization incubated for 30 mins at 37 degC and 30 mins at room temperature by Fluo-4 NW staining-based FLIPR assay relative to Metastin (45 to 54); type: functional, cell-based
Method in brief: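 CHO cells stably expressing human KISS1R seeded at 15,000 cells/well, cultured 24 h, then loaded with Fluo-4 Direct in HBSS with 4 mM probenecid and 0.1% BSA (30 min 37 °C, 30 min room temperature). Compounds from 10 µM DMSO stocks diluted in sample buffer and added. Fluorescence read for 2 min at 2 s intervals. Peak counts give agonist activity. EC50 expressed as ratio to metastin(45-54).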

Rattus norvegicus [6] = assay: Suppression of testosterone in plasma of Sprague-Dawley rat at 2 nmol/h, sc measured after 6 days by radioimmunoassay; type: functional
Method in brief: (§2)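 9-week-old male CD(SD)IGS or Copenhagen rats (5/group) given peptide in distilled water by subcutaneous dorsal ALZET osmotic pump (2 mM, 0.001 mL/h) for 6 days; water-pump controls. Plasma (aprotinin/EDTA) testosterone measured by RIA on 0.05 mL. Values below detection limit (0.04 ng/mL) set to 0.04; results expressed as percent of control.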

Rattus norvegicus [7] = assay: Suppression of testosterone in plasma of rat at 1 nmol/h, sc measured after 6 days by radioimmunoassay; type: functional, organism-based; method in brief: as §1
Rattus norvegicus [8] = assay: Induction of ovulation in immature Wistar rats assessed as increase in number of oocytes at 30 to 100 nmol/kg administered dorsally by stereomicroscopy; type: functional, organism-based
Method in brief: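 23-day-old female Wistar rats primed subcutaneously with eCG 10 IU/animal. Two days later, saline-dissolved agents injected dorsally at 30 or 100 nmol/kg (5 rats/group; saline control 6; hCG 10 IU positive control). Animals killed 24–25 h later. Oöcytes retrieved from oviducal ampulla under stereomicroscopy, or by flushing oviduct and uterus with saline, and counted.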

[9] = Plasma concentration in Copenhagen rat at 2 nmol/h, sc measured after 6 days by radioimmunoassay; type: ADME, organism-based
[10] = Bioavailability in Sprague-Dawley rat at 1 mg/kg, sc; type: ADME, organism-based; details: in vivo
Rattus norvegicus [11] = assay: Suppression of testosterone in plasma of Copenhagen rat at 2 nmol/h, sc measured after 6 days by radioimmunoassay; type: functional, organism-based; method in brief: as §2

KiSS-1 receptor (Rattus norvegicus, UniProt Q924U1), sequence (Q924U1 whole entry): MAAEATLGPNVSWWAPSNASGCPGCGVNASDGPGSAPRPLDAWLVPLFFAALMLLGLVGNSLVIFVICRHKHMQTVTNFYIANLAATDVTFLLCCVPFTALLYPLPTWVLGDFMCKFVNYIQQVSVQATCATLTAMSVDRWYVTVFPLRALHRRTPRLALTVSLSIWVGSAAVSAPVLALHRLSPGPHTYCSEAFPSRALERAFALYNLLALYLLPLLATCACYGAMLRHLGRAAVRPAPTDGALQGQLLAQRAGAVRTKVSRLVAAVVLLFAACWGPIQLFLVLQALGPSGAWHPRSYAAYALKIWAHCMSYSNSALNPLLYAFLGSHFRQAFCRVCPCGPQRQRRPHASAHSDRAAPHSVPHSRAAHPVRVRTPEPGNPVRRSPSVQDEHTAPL
T1 sequence (Q969F8 whole entry): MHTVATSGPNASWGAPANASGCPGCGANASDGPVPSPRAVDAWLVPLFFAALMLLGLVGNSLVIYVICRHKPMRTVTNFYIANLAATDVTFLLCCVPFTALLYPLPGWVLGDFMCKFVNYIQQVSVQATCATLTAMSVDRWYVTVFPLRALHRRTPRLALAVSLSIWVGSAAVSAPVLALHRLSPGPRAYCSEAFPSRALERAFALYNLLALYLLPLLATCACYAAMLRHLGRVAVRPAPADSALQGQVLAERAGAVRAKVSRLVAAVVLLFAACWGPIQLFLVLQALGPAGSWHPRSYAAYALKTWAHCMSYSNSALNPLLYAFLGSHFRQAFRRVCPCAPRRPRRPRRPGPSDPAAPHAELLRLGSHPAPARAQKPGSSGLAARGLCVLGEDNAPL

SMILES	remaining at 1 h, 100 µM [1]	Ki (KiSS-1 receptor [2])	Ki (KiSS-1 receptor [3])	fold change (FC) (KiSS-1 receptor [5])	concentration at 144 h [9]	bioavailability [10]	Activity (Rattus norvegicus [4])	Activity (Rattus norvegicus [6])	Activity (Rattus norvegicus [7])	Activity (Rattus norvegicus [8])	Activity (Rattus norvegicus [11])
CNC(N)=NCCC[C@H](NC(=O)[C@H](CC(C)C)NC(=O)NNC(=O)[C@H](Cc1ccccc1)NC(=O)[C@H](CO)NC(=O)[C@H](CC(N)=O)NC(=O)[C@@H](NC(=O)[C@@H](CC(N)=O)NC(=O)[C@H](N)Cc1ccc(O)cc1)[C@@H](C)O)C(=O)N[C@@H](Cc1ccccc1)C(N)=O	65.8%	0.29 nM	0.25 nM								
CCNC(=O)[C@@H]1CCCN1C(=O)[C@H](CCCNC(=N)N)NC(=O)[C@H](CC(C)C)NC(=O)[C@@H](CC(C)C)NC(=O)[C@H](Cc1ccc(O)cc1)NC(=O)[C@H](CO)NC(=O)[C@H](Cc1c[nH]c2ccccc12)NC(=O)[C@H](Cc1c[nH]cn1)NC(=O)[C@@H]1CCC(=O)N1							Active				
CNC(=N)NCCC[C@H](NC(=O)[C@H](CC(C)C)NC(=O)CNC(=O)[C@H](Cc1ccccc1)NC(=O)[C@H](CO)NC(=O)[C@H](CC(N)=O)NC(=O)[C@H](Cc1c[nH]c2ccccc12)NC(=O)[C@H](CC(N)=O)NC(=O)[C@H](N)Cc1ccc(O)cc1)C(=O)N[C@@H](Cc1ccccc1)C(N)=O				0.93				Active			
CNC(=N)NCCC[C@H](NC(=O)[C@H](CC(C)C)NC(=O)NNC(=O)[C@H](Cc1ccccc1)NC(=O)[C@H](CO)NC(=O)[C@H](CC(N)=O)NC(=O)[C@@H](Cc1ccncc1)NC(=O)[C@H](N)Cc1ccc(O)cc1)C(=O)N[C@@H](Cc1ccccc1)C(N)=O [KISS1-305] (H-[dY][d4Pal]NSF[azaGly]L[Arg(Me)]F-NH2)	54.9%	0.089 nM	0.1 nM	4.8	0.95 nM	40.4%	Active	0.04 ng/mL	Active	Active	Active

Further lines, with some results ahead:

remaining at 1 h, 100 µM [1]	Ki (KiSS-1 receptor [2])	Ki (KiSS-1 receptor [3])	fold change (FC) (KiSS-1 receptor [5])	concentration at 144 h [9]	bioavailability [10]	SMILES	Activity (Rattus norvegicus [4])	Activity (Rattus norvegicus [6])	Activity (Rattus norvegicus [7])	Activity (Rattus norvegicus [8])	Activity (Rattus norvegicus [11])
43.4%	0.044 nM	0.059 nM	2.4			CNC(=N)NCCC[C@H](NC(=O)[C@H](CC(C)C)NC(=O)NNC(=O)[C@H](Cc1ccccc1)NC(=O)[C@H](CO)NC(=O)[C@H](CC(N)=O)NC(=O)[C@H](Cc1c[nH]c2ccccc12)NC(=O)[C@H](N)Cc1ccc(O)cc1)C(=O)N[C@@H](Cc1ccccc1)C(N)=O (H-[dY]WNSF[azaGly]L[Arg(Me)]F-NH2)					
24.7%	0.12 nM	0.12 nM				CNC(N)=NCCC[C@H](NC(=O)[C@H](CC(C)C)NC(=O)NNC(=O)[C@H](Cc1ccccc1)NC(=O)[C@H](CO)NC(=O)[C@H](CC(N)=O)NC(=O)[C@H](Cc1ccccc1)NC(=O)[C@@H](CC(N)=O)NC(=O)[C@H](N)Cc1ccc(O)cc1)C(=O)N[C@@H](Cc1ccccc1)C(N)=O (H-[dY][dN]FNSF[azaGly]L[Arg(Me)]F-NH2)					
